From EPA's CvTdb concentration-time database

Legend:
Rat [1] = experiment: concentration in liver after dosing; details: 6 h; dosed: Perfluorooctane Sulfonate; 20 mg/kg; oral; Female; F344
Rat [2] = experiment: concentration in brain after dosing; details: 24 h; dosed: Perfluorooctane Sulfonate; 20 mg/kg; oral; Female; F344
Rat [3] = experiment: concentration in liver after dosing; details: 3360 h; dosed: Perfluorooctane Sulfonate; 20 mg/kg; oral; Male; Harlan Sprague Dawley
Rat [4] = experiment: concentration in kidney after dosing; details: 3360 h; dosed: Perfluorooctane Sulfonate; 20 mg/kg; oral; Male; Harlan Sprague Dawley
Rat [5] = experiment: concentration in plasma after dosing; details: dosed: Perfluorooctane Sulfonate, 2 mg/kg, iv, Female, Harlan Sprague-Dawley
Rat [6] = experiment: concentration in kidney after dosing; details: 6 h; dosed: Perfluorooctane Sulfonate; 2 mg/kg; oral; Female; Harlan Sprague Dawley
Rat [7] = experiment: concentration in kidney after dosing; details: 1848 h; dosed: Perfluorooctane Sulfonate; 20 mg/kg; oral; Male; Harlan Sprague Dawley
Rat [8] = experiment: concentration in brain after dosing; details: 1848 h; dosed: Perfluorooctane Sulfonate; 20 mg/kg; oral; Male; Harlan Sprague Dawley
Rat [9] = experiment: concentration in liver after dosing; details: 6 h; dosed: Perfluorooctane Sulfonate; 2 mg/kg; oral; Female; Harlan Sprague Dawley
Rat [10] = experiment: concentration in plasma after dosing; details: 4 h; dosed: Gemfibrozil; 50 mg/kg; oral; Male; Sprague-Dawley
Rat [11] = experiment: concentration in plasma after dosing; details: 10 min; dosed: Gemfibrozil; 4.29 mg/kg; oral; Male; Sprague-Dawley
Rat [12] = experiment: concentration in plasma after dosing; details: 18 h; dosed: Gemfibrozil; 4.29 mg/kg; oral; Male; Sprague-Dawley
Rat [13] = experiment: concentration in plasma after dosing; details: 0.5 h; dosed: Gemfibrozil; 100 mg/kg; oral; Male; Sprague-Dawley
Rat [14] = experiment: concentration in plasma after dosing; details: 0.5 h; dosed: Gemfibrozil; 50 mg/kg; oral; Male; Sprague-Dawley
Rat [15] = experiment: concentration in plasma after dosing; details: 5 min; dosed: Gemfibrozil; 50 mg/kg; oral; Male; Sprague-Dawley
Rat [16] = experiment: concentration in plasma after dosing; details: dosed: Perfluorohexanoic Acid, 40 mg/kg, oral, Male, Harlan Sprague Dawley
Rat [17] = experiment: concentration in kidney after dosing; details: 3 h; dosed: Perfluorohexanoic Acid; 80 mg/kg; oral; Female; Harlan Sprague Dawley
Rat [18] = experiment: concentration in plasma after dosing; details: dosed: Perfluorohexanoic Acid, 40 mg/kg, oral, Male, Harlan Sprague Dawley; remark: listed apart in the source
Rat [19] = experiment: concentration in plasma after dosing; details: 0.25 h; dosed: Perfluorohexanoic Acid; 40 mg/kg; iv; Male; F344
Rat [20] = experiment: concentration in plasma after dosing; details: dosed: Perfluorohexanoic Acid, 40 mg/kg, oral, Male, Harlan Sprague Dawley; remark: listed apart in the source
Rat [21] = experiment: concentration in liver after dosing; details: 6 h; dosed: Perfluorohexanoic Acid; 80 mg/kg; oral; Female; Harlan Sprague Dawley
Rat [22] = experiment: concentration in plasma after dosing; details: dosed: Perfluorohexanoic Acid, 80 mg/kg, oral, Male, Harlan Sprague Dawley
human = experiment: concentration in expired air after dosing; details: dosed: trichloroethylene, 100 ppm, inhalation, duration: 4 hr, person
Summary of the method: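 Data points giving concentration or amount against time came from published in vivo toxicokinetic studies and from two structured collections. PubMed searching, classifier screening and manual review located the studies. Most points were digitised from plot screenshots using WebPlotDigitizer, the rest were copied from tables, and all keep their reported units.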

Rat [23] = experiment: concentration in brain after dosing; details: 3 h; dosed: Fluorotelomer alcohol 8+2; 24 mg/kg; oral; Male; Harlan Sprague Dawley
Rat [24] = experiment: concentration in liver after dosing; details: 12 h; dosed: Fluorotelomer alcohol 8+2; 80 mg/kg; oral; Female; Harlan Sprague Dawley
Rat [25] = experiment: concentration in liver after dosing; details: 3 h; dosed: Fluorotelomer alcohol 8+2; 24 mg/kg; oral; Male; Harlan Sprague Dawley
Rat [26] = experiment: concentration in kidney after dosing; details: 0.5 h; dosed: Fluorotelomer alcohol 8+2; 24 mg/kg; oral; Male; Harlan Sprague Dawley
Rat [27] = experiment: concentration in kidney after dosing; details: 1 h; dosed: Fluorotelomer alcohol 8+2; 24 mg/kg; oral; Male; Harlan Sprague Dawley
Rat [28] = experiment: concentration in liver after dosing; details: 0.5 h; dosed: Fluorotelomer alcohol 8+2; 80 mg/kg; oral; Female; Harlan Sprague Dawley
Rat [29] = experiment: concentration in plasma after dosing; details: 7 min; dosed: 2-Methyltetrahydrofuran; 40 mg/kg; iv; Male; Harlan Sprague Dawley
Rat [30] = experiment: concentration in brain after dosing; details: 2 min; dosed: 2-Methyltetrahydrofuran; 40 mg/kg; iv; Female; Harlan Sprague Dawley
Rat [31] = experiment: concentration in brain after dosing; details: 1.5 h; dosed: 2-Methyltetrahydrofuran; 40 mg/kg; iv; Male; Harlan Sprague Dawley
Rat [32] = experiment: concentration in plasma after dosing; details: 2 h; dosed: 2-Methyltetrahydrofuran; 40 mg/kg; iv; Male; Harlan Sprague Dawley
Rat [33] = experiment: concentration in plasma after dosing; details: 2 min; dosed: 2-Methyltetrahydrofuran; 40 mg/kg; iv; Female; Harlan Sprague Dawley
Rat [34] = experiment: concentration in plasma after dosing; details: 0.5 h; dosed: 2-Methyltetrahydrofuran; 40 mg/kg; iv; Male; Harlan Sprague Dawley
Rat [35] = experiment: concentration in plasma after dosing; details: 4 h; dosed: 2-Methyltetrahydrofuran; 40 mg/kg; iv; Male; Harlan Sprague Dawley

O=S(=O)([O-])C(F)(F)C(F)(F)C(F)(F)C(F)(F)C(F)(F)C(F)(F)C(F)(F)C(F)(F)F [Perfluorooctane Sulfonate]
Details | concentration in brain [ng/g] | concentration in kidney [ng/g] | concentration in liver [ng/g]
Rat [1] | – | – | 169000
Rat [2] | 15200 | – | –
Rat [3] | – | – | 8480
Rat [4] | – | 1110 | –
Rat [6] | – | 3800 | –
Rat [7] | – | 25300 | –
Rat [8] | 2130 | – | –
Rat [9] | – | – | 19800

Rat [5]
Details | concentration in plasma [ng/mL]
1 h | 4320
192 h | 3170
2376 h | 542

Cc1ccc(C)c(OCCCC(C)(C)C(=O)O)c1 [Gemfibrozil]
Details | concentration in plasma [ng/mL]
Rat [10] | 5620
Rat [11] | 657
Rat [12] | 287
Rat [13] | 40400
Rat [14] | 4640
Rat [15] | 7230

O=C(O)C(F)(F)C(F)(F)C(F)(F)C(F)(F)C(F)(F)F [Perfluorohexanoic Acid]
Details | concentration in plasma [ng/mL]
Rat [16], 0.75 h | 46400
Rat [16], 12 h | 6500
Rat [18], 1 h | 51400
Rat [18], 24 h | 2400
Rat [20], 3 h | 56400
Rat [20], 5 min | 32900
Rat [22], 5 min | 35400
Rat [22], 9 h | 3240

Details | concentration in kidney [ng/g] | concentration in liver [ng/g] | concentration in plasma [ng/mL]
Rat [17] | 71400 | – | –
Rat [19] | – | – | 7150
Rat [21] | – | 820 | –

ClC=C(Cl)Cl [trichloroethylene]
human
Details | concentration in expired air [ppm]
0.2144 h | 4.28
0.5331 h | 2.8
1.023 h | 1.97
2.042 h | 1.38
4.039 h | 0.761
5.983 h | 0.736
7.98 h | 0.579
10.1 h | 0.488

O=C(O)CCC(F)(F)C(F)(F)C(F)(F)C(F)(F)C(F)(F)C(F)(F)C(F)(F)F [Fluorotelomer acid 7+3]
Details | concentration in brain [ng/g] | concentration in kidney [ng/g] | concentration in liver [ng/g]
Rat [23] | 463 | – | –
Rat [24] | – | – | 7200
Rat [25] | – | – | 2680
Rat [26] | – | 198 | –
Rat [27] | – | 568 | –
Rat [28] | – | – | 934

CC1CCCO1 (centres undefined) [2-Methyltetrahydrofuran]
Details | concentration in brain [ng/mL] | concentration in plasma [ng/mL]
Rat [29] | – | 57300
Rat [30] | 50400 | –
Rat [31] | 8330 | –
Rat [32] | – | 13900
Rat [33] | – | 55300
Rat [34] | – | 25100
Rat [35] | – | 1880
